The list is not random: actives were taken first. Their share in the collection is about 3.3%.
AHR act: activates the human aryl hydrocarbon receptor. P35869. AHR-responsive luciferase reporter cells, luminescence. activation, % at 5 µM. 320,000 compounds, 2.5% hits. AID 2796; in the data active = activation above about 47%;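 also: 0% = vehicle wells and 100% = reference agonist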
FXN GAA850 act: increases GAA850 frataxin promoter reporter activity; HEK293 lucGAA850 FXN promoter luciferase reporter, 24 h; percent of 10 µM SAHA response; activation, % at 6 µM; 360,000 compounds, 0.56% hits; AID 540364;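 active = activation above the average of all compounds screened plus 3 SD, cutoff fixed separately per campaign, cut at about 7.5% in these data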;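 also: 0% = DMSO wells and 100% = 10 µM SAHA wells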
ABCB6 inh MLPCN: inhibitors of human ABC transporter ABCB6; Q9NP58; K562-ABCB6 porphyrin accumulation, flow cytometry, 1 h; stronger effect = lower value; fluorescence ratio to DMSO, % at 10 µM; 360,000 compounds, 0.19% hits;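 active = fluorescence ratio to DMSO below 75%, the collection mean minus 3 SD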;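 also: signal is porphyrin accumulated inside mitochondria; 100% equals median channel fluorescence of DMSO control wells; lower ratio means ABCB6 inhibition with less porphyrin fluorescence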
Target sequence (Q9NP58 whole entry, looked up): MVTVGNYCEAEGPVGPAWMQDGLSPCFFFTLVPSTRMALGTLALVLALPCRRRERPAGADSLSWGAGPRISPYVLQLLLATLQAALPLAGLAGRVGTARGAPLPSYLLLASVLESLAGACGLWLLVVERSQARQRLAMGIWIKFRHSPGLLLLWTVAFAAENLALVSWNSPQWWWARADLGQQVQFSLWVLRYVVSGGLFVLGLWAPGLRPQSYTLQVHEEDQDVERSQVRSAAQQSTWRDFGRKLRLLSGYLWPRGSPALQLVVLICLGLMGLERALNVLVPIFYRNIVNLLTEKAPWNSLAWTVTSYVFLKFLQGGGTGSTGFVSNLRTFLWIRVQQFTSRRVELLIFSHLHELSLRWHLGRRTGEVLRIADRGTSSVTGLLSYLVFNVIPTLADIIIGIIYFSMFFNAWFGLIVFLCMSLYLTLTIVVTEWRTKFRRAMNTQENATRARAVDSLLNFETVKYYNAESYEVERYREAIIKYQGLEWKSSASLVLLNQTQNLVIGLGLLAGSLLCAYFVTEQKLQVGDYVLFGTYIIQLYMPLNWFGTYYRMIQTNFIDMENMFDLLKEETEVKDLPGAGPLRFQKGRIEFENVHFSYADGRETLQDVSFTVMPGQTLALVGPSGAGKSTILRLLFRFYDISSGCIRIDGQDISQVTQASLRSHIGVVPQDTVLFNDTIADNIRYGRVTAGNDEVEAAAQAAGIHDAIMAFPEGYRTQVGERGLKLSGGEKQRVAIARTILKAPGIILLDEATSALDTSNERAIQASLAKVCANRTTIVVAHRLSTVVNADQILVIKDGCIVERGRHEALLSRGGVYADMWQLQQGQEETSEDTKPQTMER
STAT3 activator: STAT3 signaling activation | 190,000 compounds, 0.91% hits | U3A cells, IL-6 STAT3-luciferase reporter, luminescence; 100% = signal with IL-6 EC80 alone | activation (% of control), % at 5.6 µM;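 active = activation above the screen-wide mean of compound activation plus 3 SD, cut at about 130% in these data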;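 also: 0% = background luminescence of wells with medium and substrate only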
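system = STAT3-luciferase reporter U3A cells | reagent = IL-6 stimulus at 33 ng/mL final | timing = 1 h compound pre-exposure, 6 h IL-6 stimulation, 37 °C | measured by = luminescence | evaluation = % activation versus median of IL-6-stimulated wells | control set = IL-6-only wells as 100% reference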
* hit, by the source's call; ? = inconclusive; . = not tested or not shown.

SMILES | AHR act | FXN GAA850 act | ABCB6 inh MLPCN | STAT3 activator
CCSc1n[nH]c2nc3c(c(=O)n12)C1(CCCC1)Cc1ccccc1-3 | 51* | -1 | 107 | 103
Cc1nc(N[C@@H](Cc2c[nH]c3ccccc23)C(=O)O)c2oc3ccccc3c2n1 | 34 | . | . | 150*
CCOC(=O)C1(C)CCCN1C(=O)c1ccc(N(C)C)cc1 (stereo not given) | . | 0 | 107 | .
CCC(=O)NNc1nc2c(C)cccc2s1 | 23 | 2 | 89 | 112
O=C(N/N=C/c1c[nH]c2ccc(Br)cc12)c1ccncc1 | 74* | -1 | 91 | 76
COc1cc(N/N=C/c2ccc(N(C)C)cc2)ncn1 | 79* | 2 | 100 | 50
Cc1ccc(NC(=O)CN2C(=O)N/C(=C/c3ccc(N4CCOCC4)cc3)C2=O)cc1 | 58* | 6 | 108 | 106
Cc1c(C(=O)N2CCOCC2)c(S(=O)(=O)Nc2ccccc2)c(C)n1C | -3 | 0 | 98 | .
C/C(=N\Nc1ccc(C)c(Cl)c1)c1cccnc1 | 54* | 3 | 101 | .
CCOCCc1nnc(NC(=O)c2cccs2)s1 | 74* | 1 | 102 | 99
COc1cc(C(=O)NCC(c2cccs2)N2CCc3ccccc32)cc(OC)c1OC (stereo not given) | 48* | -5 | 102 | .
CCN=c1scc(-c2ccc(F)cc2)n1/N=C/c1ccccn1 | -3 | 8.8* | 86 | 85
Oc1ccc(Br)cc1-c1cc(-c2ccccc2Cl)[nH]n1 | 47 | 5 | 94 | .
CC(=O)Nc1cccc(OCC(=O)Nc2ccccc2)c1 | 20 | 5 | 90 | 104
Cc1cnccc1CN(C)Cc1cn(C)nc1-c1ccc(Oc2ccccc2)cc1 | 8 | 0 | 95 | 112
COCCN(C(=O)CSCC(=O)Nc1cccc(C)c1)c1c(N)n(Cc2ccccc2)c(=O)[nH]c1=O | 1 | 0 | 99 | .
Cc1ccc(NC(=O)c2cc(C(=O)Nc3ccc(C)cc3)n(C)n2)cc1 | 62* | -1 | 99 | .
Nc1n[nH]c(-c2ccccc2)n1 | 5 | 3 | 89 | 103
CC(=O)N1c2ccc3ccccc3c2C2C=CCC2C1c1ccc(Br)cc1 (stereo not given) | 85* | . | . | 116
Cc1ccc(C2=NN=C(NC(=O)CSc3nnc4c5ccccc5n(C)c4n3)SC2)cc1 | 77* | 0 | 97 | 108
O=C1CN(C(=O)CN2CCCC2)C(c2ccccc2)c2cc(Br)ccc2N1 (stereo not given) | 30 | 2 | 100 | 117
CCOC(=O)N/N=C\C=C\c1ccc2c(c1)OCO2 | 49* | 2 | 98 | 101
CN1N=C2c3ccccc3CCC2C1c1ccc(Cl)cc1 (stereo not given) | 66* | 1 | 99 | .
CC(=O)Nc1cccc(OCCCNC(=O)c2ccc(C(C)(C)C)cc2)c1 | 47* | 3 | 95 | .
CC(C)N1CCC2(CC1)N=C(c1ccc3c(c1)OCO3)CC(c1cc(Cl)ccc1O)N2 (stereo not given) | 76* | 1 | 101 | 102
SMILES | AHR act | FXN GAA850 act | ABCB6 inh MLPCN | STAT3 activator
Cc1ccc(C(=O)NNC(=O)CSc2nnc(-c3ccncc3)n2C)cc1 | -1 | -2 | 98 | 106
CCN1C(=O)[C@H]2[C@@H](c3ccc(C)cc3)N3C(=O)N(c4cccc(C)c4)C(=O)[C@@]3(Cc3ccccc3)[C@H]2C1=O | 0 | -2 | 98 | .
CC1CCN(c2ccc(-c3ccc(NC(=O)C(F)(F)F)cc3)nn2)CC1 | 50* | -2 | 95 | .
CCOc1cccc(/C=C/c2ccc3cccc(O)c3n2)c1OC | 76* | 5 | 79 | .
COc1cccc(C(=O)NCC(=O)NCc2cc(=O)n(C)c(=O)n2C)c1OC | 0 | 0 | 103 | .
COc1ccc(-c2cc(C(F)(F)F)c3c(N)c(C(=O)NCCSC)sc3n2)cc1 | 62* | 3 | 142 | .
Cn1ccnc1Sc1nc2ccccc2nc1NS(=O)(=O)c1ccccc1 | 8 | 2 | 106 | 102
Cc1ccc(NC(=O)C2C(=O)N(C)c3ccccc32)cc1 (stereo not given) | 73* | 1 | 104 | 112
CC(=O)N1c2ccccc2Oc2cc3ccccc3cc21 | 65* | 5 | 100 | 112
COc1nc(NCCc2ccc(OC)c(OC)c2)nc(Nc2ccccc2)n1 | 48* | 4 | 101 | .
CCOc1ccc(S(=O)(=O)N(CC)CC)cc1N | 2 | 2 | 96 | 106
COc1ccc(NC(=O)N2CCc3ccccc32)cc1 | 16 | 3 | 99 | 64
O=C(O)C(=O)Cc1c[nH]c2ccccc12 | 45 | 0 | 102 | 133*
O=c1ccccn1CCOc1ccc(Cl)cc1 | -5 | 2 | 96 | .
O=C(Nc1nc2cc3c(cc2s1)OCO3)C1CC1 | 57* | 3 | 91 | .
Clc1ccc(Nc2nc(-c3ccncc3)cs2)cc1 | 23 | 5 | 102 | 123
O=C(Nc1nccs1)c1ccc(-c2ccccc2[N+](=O)[O-])o1 | 68* | 3 | 90 | .
O=C(N/N=C/c1c[nH]c2ccccc12)c1ccc2c(c1)OCCO2 | 48* | -2 | 99 | .
Cc1ccc2nc(SC(C(=O)Nc3ccc(F)cc3)c3ccccc3)[nH]c2c1 (stereo not given) | 79* | -7 | ? | 100
Cc1cccc(-c2nnc(NC(=O)c3cccs3)s2)c1 | 48* | 1 | 98 | 94
Nc1c(Cl)cc(C2=NCCn3c2c2ccc([N+](=O)[O-])cc2[n+]3[O-])cc1Cl | 73* | 0 | 109 | .
CCC(c1c(C)[nH]oc1=O)c1c(C)[nH]oc1=O | 3 | 1 | 93 | 103
Brc1ccc2[nH]c3c(NCc4ccccn4)ncnc3c2c1 | 78* | 1 | 87 | .
CCCNS(=O)(=O)c1ccc(CCC(=O)N2CCN(c3ccc(F)cc3)CC2)cc1 | -1 | 0 | 99 | 107
CCCOc1ccccc1NC(=O)c1ccc([N+](=O)[O-])cc1 | 64* | 1 | 99 | 93
SMILES | AHR act | FXN GAA850 act | ABCB6 inh MLPCN | STAT3 activator
CC(Sc1ccccc1)C(=O)NCC1COc2ccccc2O1 (stereo not given) | 3 | 0 | 93 | .
CCOC(=O)CCc1c(C)nc2cc(-c3ccc(F)cc3)[nH]n2c1=O | 6 | 0 | 100 | 83
Cc1cc(=O)oc2ccc(OCc3ccccc3)cc12 | 51* | 0 | 93 | .
Cc1c(/C=N/NC(N)=O)c2ccccn2c1C(=O)c1ccncc1 | 30 | 5 | 93 | .
Cc1ccc(C(C)C)c(OCC(=O)NNC(=O)C(C(C)C)N2C(=O)c3ccccc3C2=O)c1 (stereo not given) | -1 | 0 | 99 | 112
CC1=NN(c2ccccc2)C(=O)/C1=C\c1cc(C)n(C)c1C | 54* | 2 | 96 | .
Oc1c(Br)cc(C=Nc2ccc3nc(-c4ccccc4)[nH]c3c2)c(O)c1Br | 26 | . | . | 102
C=CCNC(=O)c1ccccc1NC(=O)c1ccccc1SC | 77* | 2 | 95 | 104
C(=C\c1ccccc1)/C=N/Nc1nc2ccccc2[nH]1 | 65* | 4 | 103 | 108
CS(=O)(=O)N1N=C(c2ccc(Br)cc2)CC1c1ccc2c(c1)OCO2 (stereo not given) | 19 | 12* | 127 | 114
O=C1NC(=O)/C(=C/c2ccccc2OCc2ccccc2)S1 | 7 | 1 | 97 | 103
OCCNc1nc(-c2ccccc2)nc2ccccc12 | 30 | 2 | 97 | 95
Cn1c(=O)[nH]c(=O)c2c1nc(NCCCO)n2CCCc1ccccc1 | 1 | 2 | 96 | 96
O=C(Nc1nc2ccccc2s1)c1ccccc1 | 27 | 1 | 98 | 74

Compound activity (PubChem)
